Experimental data collected from several papers.
Lines come from different studies, so protocols differ.
Target: Receptor tyrosine-protein kinase erbB-2 (ERBB2, Homo sapiens, UniProt P04626)

SMILES | effect on | action | method | concentration | endpoint | result
COc1cc2nccc(Oc3ccc(NC(=O)c4c5n(n(-c6ccc(F)cc6)c4=O)CCCC5)cc3)c2cc1OC | enzyme activity | inhibitor | – | 0.1 µM | inhibition | -1%
COc1cccc2c(NCc3ccccc3)nc(-n3c(N)nc4ccccc43)nc12 | target engagement in cells | inhibitor | chemoproteomics | 20 mM | inhibition | 32.6%
Cc1ccc(NC(=O)c2ccc(C)c(C(F)(F)F)c2)cc1C#Cc1nn(C2CCC(O)CC2)c2ncnc(N)c12 (centres unmarked) | cell-free assay | – | – | 10 µM | remaining signal | 4%
COc1cc(Nc2c(C#N)cnc3cc(OCCCN4CCN(C)CC4)c(OC)cc23)c(Cl)cc1Cl | cell-free assay | – | – | 0.5 µM | remaining signal | 32.9%
Cc1noc([C@H]2C[C@@H](c3ccc(C(F)(F)F)cc3)CN(C(=O)N3CCS(=O)(=O)C3)C2)n1 | cell-free assay | – | competition with immobilised ligand | 1 µM | remaining binding | 100%
CC#CC(=O)Nc1cc2c(Nc3ccc(F)c(Cl)c3)ncnc2cn1 | cell-free assay | – | – | 0.5 µM | remaining signal | 2.36%
O=C(CSc1nc2nccnc2c(=O)n1CCc1ccccc1)Nc1nccs1 | enzyme activity | inhibitor | – | 10 µM | inhibition | -11%
COc1ccc(COc2ccc(Cc3cnc(N)nc3N)cc2OC)cc1 | cell-free assay | – | – | 0.5 µM | remaining signal | 106%
C=CC(=O)Nc1cc(Nc2nccc(Nc3cc(Cl)c(F)cc3C(C)(C)O)n2)c(OC)cc1N1CC[C@@H](N(C)C)C1 | enzyme activity | inhibitor | – | 1 µM | inhibition | 73%
C[C@@]1(Cc2ccc(C#N)cc2)C(=O)N(c2cc(Cl)cc(Cl)c2)c2ncc(C(=O)NC3(c4nc(C5CCC5)no4)CC3)n21 | cell-free assay | – | competition with immobilised ligand | 1 µM | remaining binding | 100%
Cc1ccc(C(=O)NCc2ccsc2)cc1C#Cc1cn(C(C)C)c2ncnc(N)c12 | enzyme activity | inhibitor | – | 1 µM | activity vs control | 66%
C[C@H](c1ccnc(Nc2nc3ccc(-c4cc(N(C)C)ncn4)cc3[nH]2)c1)N1CCN(C(=O)CC(F)(F)F)CC1 | cell-free assay | – | competition with immobilised ligand | 0.1 µM | remaining binding | 100%
CC(C)(O)[C@H]1CC[C@H](Nc2ccc3ncc(-c4cccc(C(F)(F)F)c4)n3n2)CC1 | enzyme activity | inhibitor | – | 1 µM | remaining activity | 92%
CCCOc1ccc([C@H]2[C@H](C(=O)O)[C@@H](c3ccc4c(c3)OCO4)CN2CC(=O)Nc2c(CC)cccc2CC)cc1 | cell-free assay | – | competition with immobilised ligand | 1 µM | remaining binding | 79%
Cc1ccc(NC(=O)c2ccc(CN3CCN(C)CC3)cc2)cc1Nc1nc(-c2cccnc2)cs1 | cell-free assay | – | – | 0.5 µM | remaining signal | 103%
C[C@@H]1CN(c2cc(-c3nn(C)c4ccc(OC5(C)CC5)cc34)ncn2)C[C@H](C)O1 | cell-free assay | – | competition with immobilised ligand | 1 µM | remaining binding | 80%
O=C(Nc1cnn(-c2csc(C(=O)NC3COC3)c2)c1)Nc1c(F)cccc1Cl | enzyme activity | inhibitor | – | 5 µM | remaining activity | 97%
